ChEMBL document CHEMBL1143667, “Synthesis and pharmacological evaluation of 6,7-indolo/thiazolo-morphinans--further SAR of levorphanol” (J Med Chem, 2007)
Active and inactive are the calls of the source. The calls are words filed in the database; no cut-off is given here.

Tests used:
Mu-type opioid receptor [1] = biological target: T1, Mu-type opioid receptor (Homo sapiens, UniProt P35372); test: Displacement of [3H]DAMGO from human mu opioid receptor expressed in CHO membrane; type: cell membranes
T1 sequence (P35372 whole entry): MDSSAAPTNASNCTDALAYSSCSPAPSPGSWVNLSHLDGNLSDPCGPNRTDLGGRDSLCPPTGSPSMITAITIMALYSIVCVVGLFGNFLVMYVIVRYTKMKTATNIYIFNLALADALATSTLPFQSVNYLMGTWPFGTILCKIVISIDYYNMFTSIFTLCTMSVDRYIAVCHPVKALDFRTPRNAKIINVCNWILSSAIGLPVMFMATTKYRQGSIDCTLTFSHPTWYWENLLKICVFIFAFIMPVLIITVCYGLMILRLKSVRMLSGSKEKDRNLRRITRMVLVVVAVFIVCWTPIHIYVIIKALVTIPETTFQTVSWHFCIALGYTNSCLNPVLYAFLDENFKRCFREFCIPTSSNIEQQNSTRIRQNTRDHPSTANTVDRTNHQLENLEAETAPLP
Summary of the method: (§1)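 CHO membranes (0.5 mg protein/sample) incubated 60 min at 25 °C with [3H]DAMGO (µ) or [3H]U69,593 (κ) and 12 compound concentrations in 1 mL 50 mM Tris-HCl, pH 7.5. Nonspecific binding with 10 µM naloxone. Mean ± SEM of three experiments in triplicate.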

[2] = biological target: T2, Delta-type opioid receptor (Homo sapiens, UniProt P41143); test: Antagonist activity at human delta opioid receptor expressed in CHO membrane assessed as inhibition of SNC80-induced [35S]GTPgammaS binding; type: functional, cell membranes
T2 sequence (P41143 whole entry): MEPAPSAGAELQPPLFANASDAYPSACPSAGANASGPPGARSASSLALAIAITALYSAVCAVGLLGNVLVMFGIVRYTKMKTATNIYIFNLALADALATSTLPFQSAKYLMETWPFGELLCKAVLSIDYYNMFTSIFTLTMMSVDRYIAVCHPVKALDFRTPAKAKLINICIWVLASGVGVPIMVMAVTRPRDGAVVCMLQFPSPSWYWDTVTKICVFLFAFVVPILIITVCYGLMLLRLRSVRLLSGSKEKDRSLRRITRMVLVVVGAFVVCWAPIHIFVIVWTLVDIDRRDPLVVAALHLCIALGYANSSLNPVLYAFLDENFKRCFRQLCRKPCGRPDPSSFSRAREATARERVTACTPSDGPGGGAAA

Mu-type opioid receptor [3] = biological target: T1, Mu-type opioid receptor; test: Agonist activity at human mu opioid receptor expressed in CHO membrane assessed as stimulation of [35S]GTPgammaS binding; type: functional, cell membranes
Summary of the method: (§2)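 Membranes from CHO cells stably expressing human κ (15 µg protein/tube) or µ (7.5 µg/tube) receptor; 12 agonist concentrations, 60 min at 30 °C in Tris-HCl/MgCl2/NaCl/EGTA buffer pH 7.4 with 3 µM GDP and [35S]GTPγS (0.8 nM). Nonspecific binding with 10 µM unlabeled GTPγS; filtration, scintillation counting. Stimulation as % over basal; at least three experiments in triplicate.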

[4] = biological target: Opioid receptors; delta & kappa (Homo sapiens) (UniProt P41145+P41143); test: Selectivity for human kappa opioid receptor over human delta opioid receptor; type: protein assay
Sequence of Opioid receptors; delta & kappa (Homo sapiens) (P41143 whole entry, looked up): as the sequence (P41143 whole entry) above
Sequence of Opioid receptors; delta & kappa (Homo sapiens) (P41145 whole entry, looked up): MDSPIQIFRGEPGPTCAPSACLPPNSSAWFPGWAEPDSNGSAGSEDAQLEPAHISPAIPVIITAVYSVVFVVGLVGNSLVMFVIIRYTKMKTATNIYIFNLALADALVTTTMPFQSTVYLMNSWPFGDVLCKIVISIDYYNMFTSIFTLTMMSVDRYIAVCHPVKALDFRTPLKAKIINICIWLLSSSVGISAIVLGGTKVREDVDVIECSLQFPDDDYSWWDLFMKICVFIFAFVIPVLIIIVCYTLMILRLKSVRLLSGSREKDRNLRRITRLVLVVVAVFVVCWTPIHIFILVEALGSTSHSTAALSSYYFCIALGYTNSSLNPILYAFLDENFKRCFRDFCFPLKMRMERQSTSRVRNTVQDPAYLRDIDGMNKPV

[5] = biological target: T3, Kappa-type opioid receptor (Homo sapiens, UniProt P41145); test: Displacement of [3H]U-69593 from human kappa opioid receptor expressed in CHO membrane; type: cell membranes; summary of the method: as §1
T3 sequence (P41145 whole entry): as the sequence (P41145 whole entry, looked up) above

[6] = biological target: T3, Kappa-type opioid receptor; test: Antagonist activity at human kappa opioid receptor expressed in CHO membrane assessed as inhibition of U50488-induced [35S]GTP-gamma-S binding; type: functional, cell membranes
Summary of the method: (§3)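 Antagonism measured in CHO membranes expressing κ receptor with 100 nM U50,488, or µ receptor with 200 nM DAMGO, plus test compound and 0.8 nM [35S]GTPγS, 3 µM GDP. Filtration and scintillation readout; IC50 and Imax from three experiments in triplicate.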

[7] = biological target: T2, Delta-type opioid receptor; test: Agonist activity at human delta opioid receptor expressed in CHO membrane assessed as stimulation of [35S]GTP-gamma-S binding; type: functional, cell membranes
[8] = biological target: T3, Kappa-type opioid receptor; test: Agonist activity at human kappa opioid receptor expressed in CHO membrane assessed as stimulation of [35S]GTP-gamma-S binding; type: functional, cell membranes; summary of the method: as §2
[9] = biological target: Opioid receptors; mu & kappa (Homo sapiens) (UniProt P41145+P35372); test: Selectivity for human kappa opioid receptor over human mu opioid receptor; type: protein assay
Sequence of Opioid receptors; mu & kappa (Homo sapiens) (P35372 whole entry, looked up): as the sequence (P35372 whole entry) above
Sequence of Opioid receptors; mu & kappa (Homo sapiens) (P41145 whole entry, looked up): as the sequence (P41145 whole entry, looked up) above

[10] = biological target: T2, Delta-type opioid receptor; test: Displacement of [3H]naltrindole from human delta opioid receptor expressed in CHO membrane; type: cell membranes
Summary of the method: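 CHO membranes (0.5 mg protein/sample) incubated at 25 °C with δ-specific radioligand and 12 compound concentrations in 1 mL 50 mM Tris-HCl, pH 7.5; nonspecific binding with 10 µM naloxone. Three experiments in triplicate.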

Mu-type opioid receptor [11] = biological target: T1, Mu-type opioid receptor; test: Antagonist activity at human mu opioid receptor expressed in CHO membrane assessed as inhibition of DAMGO-induced [35S]GTP-gamma-S binding; type: functional, cell membranes; summary of the method: as §3

| Structure (SMILES) | Ki (Mu-type opioid receptor [1]) [nM] | IC50 [2] [nM] | Imax [2] [%] | EC50 (Mu-type opioid receptor [3]) [nM] | Emax (Mu-type opioid receptor [3]) [%] | Ratio Ki [4] | Ki [5] [nM] | IC50 [6] [nM] | Imax [6] [%] | EC50 [7] [nM] | Emax [7] [%] | EC50 [8] [nM] | Emax [8] [%] | Ratio Ki [9] | Ki [10] [nM] | IC50 (Mu-type opioid receptor [11]) [nM] | Imax (Mu-type opioid receptor [11]) [%] | Activity [2] | Activity [6] |
| --- | --- | --- | --- | --- | --- | --- | --- | --- | --- | --- | --- | --- | --- | --- | --- | --- | --- | --- | --- |
| Oc1ccc2c(c1)[C@]13CCN(CC4CC4)[C@H](C2)[C@@H]1Cc1c([nH]c2ccccc12)C3 | 1.1 | 1.2 | 73 | 92 | 47 | 0.3 | 0.64 | 17 | 49 | 0.16 | 22 | 61 | 67 | 2 | 0.19 | 12 | 84 |  |  |
| Nc1nc2c(s1)C[C@H]1[C@H]3Cc4ccc(O)cc4[C@@]1(CCN3CC1CC1)C2 |  |  |  |  |  |  | 0.07 |  |  | 0.17 | 49 | 0.34 | 37 |  | 0.23 |  |  | inactive | inactive |
| COc1ccc2c(c1)[C@]13CCN(CC4CC4)[C@H](C2)[C@@H]1Cc1c([nH]c2ccccc12)C3 | 5.9 |  |  | 1.7 | 72 | 1 | 1.4 |  |  | 1.5 | 56 | 24 | 68 | 4 | 1.5 | 440 | 43 | inactive | inactive |
| COc1ccc2c(c1)[C@]13CCN(C)[C@H](C2)[C@@H]1Cc1c([nH]c2ccccc12)C3 | 340 |  |  |  |  | 0.1 | 390 |  |  |  |  |  |  | 0.9 | 35 |  |  |  |  |
| CN1CC[C@]23Cc4nc(N)sc4C[C@H]2[C@H]1Cc1ccc(O)cc13 | 0.49 |  |  | 140 | 42 | 2 | 2.2 |  |  | 8.4 | 67 | 21 | 44 | 0.2 | 4.2 |  | 45 | inactive | inactive |
| COc1ccc2c(c1)[C@]13CCN(CC4CCC4)[C@H](C2)[C@@H]1Cc1c([nH]c2ccccc12)C3 | 330 |  |  |  |  | 0.1 | 89 |  |  | 23 | 54 |  |  | 4 | 8.7 |  |  | inactive |  |
| Nc1nc2c(s1)C[C@H]1[C@H]3Cc4ccc(O)cc4[C@@]1(CCN3CC1CCC1)C2 | 0.37 |  |  | 2.6 | 33 | 8 | 0.14 | 93 | 44 | 2.5 | 51 | 2.6 | 40 | 3 | 1.1 | 26 | 68 | inactive |  |
| CN1CC[C@]23Cc4[nH]c5ccccc5c4C[C@H]2[C@H]1Cc1ccc(O)cc13 | 22 | 1.5 | 45 |  |  | 0.03 | 14 |  |  | 0.47 | 23 |  |  | 1.6 | 0.35 |  |  |  |  |
| Oc1ccc2c(c1)[C@]13CCN(CC4CCC4)[C@H](C2)[C@@H]1Cc1c([nH]c2ccccc12)C3 | 3.9 | 0.6 | 55 | 110 | 68 | 0.2 | 1 |  |  | 0.8 | 37 | 190 | 87 | 4 | 0.17 |  | 23 |  | inactive |
